Calls of active or inactive are those of the source. No cut-off for these calls is given here.
What was measured:
[1] = Cytotoxicity against human H1299 cells assessed as cell viability at 1 uM after 48 hrs by MTT assay; type: functional; details: NCI-H1299, 48 h, read-out: Activity
Outline: (§1)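 H1299 cells at about 2 × 10³ per well were grown 24 h at 37 °C in 5% CO₂. Compounds were dissolved in DMSO just before use and diluted into complete medium. After 48 h exposure, MTT was added for 4 h at 37 °C, then lysis buffer (20% SDS, 50% DMF) for 16 h at 37 °C. Absorbance was read at 550 nm.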

[2] = target: T1, Telomerase reverse transcriptase (Homo sapiens, UniProt O14746); test: Inhibition of TERT transcriptional activity in human H1299 cells assessed SEAP activity at 1 uM incubated for 24 hrs by SEAP assay; type: cell-based; parameters: scale not given: the % may be the effect or the level left
Outline: (§2)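 H1299 stable clones carry the hTERT promoter (−3338 to +1 bp) upstream of SEAP, introduced by electroporation and selected with G418. About 2 × 10³ cells per well were grown 24 h at 37 °C, given fresh medium, then drug for 24 h. Collected media were heated at 65 °C for 10 min, mixed with equal SEAP buffer (2 M diethanolamine, 1 mM MgCl₂, 20 mM L-homoarginine) and p-nitrophenyl phosphate at 12 mM final.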

[3] = Cytotoxicity against human H1299 cells assessed as cell viability at 10 uM after 48 hrs by MTT assay; type: functional; details: NCI-H1299, 48 h, read-out: Activity; outline: as §1
[4] = Cytotoxicity against human H1299 cells assessed as cell viability at 100 uM after 48 hrs by MTT assay; type: functional; details: NCI-H1299, 48 h, read-out: Activity; outline: as §1
[5] = tested on: PC-3; test: Growth inhibition of human PC3 cells after 48 hrs by SRB assay; type: functional, cell-based; details: PC-3, 48 h
Outline: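 PC-3 cells were seeded in medium with 5% FBS; after 24 h a plate was fixed with 10% TCA as T₀. Vehicle (0.1% DMSO) or compound was given for 48 h, then cells were TCA-fixed, stained with 0.4% SRB in 1% acetic acid, solubilized in 10 mM Trizma base and read at 515 nm. IC₅₀ is the concentration halving the protein increase seen in controls.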

[6] = target: T1, Telomerase reverse transcriptase; test: Inhibition of TERT transcriptional activity in human H1299 cells assessed SEAP activity at 100 uM incubated for 24 hrs by SEAP assay; type: cell-based; parameters: scale not given: the % may be the effect or the level left; outline: as §2
[7] = target: T1, Telomerase reverse transcriptase; test: Inhibition of TERT activity in human H1299 cells homogenates incubated for 5 mins at 100 uM by TRAP assay; type: cell-free
Outline: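 Telomerase-active extracts were prepared from H1299 cells, and lysate protein was measured against BSA standards. Compounds were tested in the TRAP assay, with RNase A-treated extracts as negative controls.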

[8] = target: T1, Telomerase reverse transcriptase; test: Inhibition of TERT transcriptional activity in human H1299 cells assessed SEAP activity at 10 uM incubated for 24 hrs by SEAP assay; type: cell-based; parameters: scale not given: the % may be the effect or the level left; outline: as §2

T1 sequence (O14746 whole entry): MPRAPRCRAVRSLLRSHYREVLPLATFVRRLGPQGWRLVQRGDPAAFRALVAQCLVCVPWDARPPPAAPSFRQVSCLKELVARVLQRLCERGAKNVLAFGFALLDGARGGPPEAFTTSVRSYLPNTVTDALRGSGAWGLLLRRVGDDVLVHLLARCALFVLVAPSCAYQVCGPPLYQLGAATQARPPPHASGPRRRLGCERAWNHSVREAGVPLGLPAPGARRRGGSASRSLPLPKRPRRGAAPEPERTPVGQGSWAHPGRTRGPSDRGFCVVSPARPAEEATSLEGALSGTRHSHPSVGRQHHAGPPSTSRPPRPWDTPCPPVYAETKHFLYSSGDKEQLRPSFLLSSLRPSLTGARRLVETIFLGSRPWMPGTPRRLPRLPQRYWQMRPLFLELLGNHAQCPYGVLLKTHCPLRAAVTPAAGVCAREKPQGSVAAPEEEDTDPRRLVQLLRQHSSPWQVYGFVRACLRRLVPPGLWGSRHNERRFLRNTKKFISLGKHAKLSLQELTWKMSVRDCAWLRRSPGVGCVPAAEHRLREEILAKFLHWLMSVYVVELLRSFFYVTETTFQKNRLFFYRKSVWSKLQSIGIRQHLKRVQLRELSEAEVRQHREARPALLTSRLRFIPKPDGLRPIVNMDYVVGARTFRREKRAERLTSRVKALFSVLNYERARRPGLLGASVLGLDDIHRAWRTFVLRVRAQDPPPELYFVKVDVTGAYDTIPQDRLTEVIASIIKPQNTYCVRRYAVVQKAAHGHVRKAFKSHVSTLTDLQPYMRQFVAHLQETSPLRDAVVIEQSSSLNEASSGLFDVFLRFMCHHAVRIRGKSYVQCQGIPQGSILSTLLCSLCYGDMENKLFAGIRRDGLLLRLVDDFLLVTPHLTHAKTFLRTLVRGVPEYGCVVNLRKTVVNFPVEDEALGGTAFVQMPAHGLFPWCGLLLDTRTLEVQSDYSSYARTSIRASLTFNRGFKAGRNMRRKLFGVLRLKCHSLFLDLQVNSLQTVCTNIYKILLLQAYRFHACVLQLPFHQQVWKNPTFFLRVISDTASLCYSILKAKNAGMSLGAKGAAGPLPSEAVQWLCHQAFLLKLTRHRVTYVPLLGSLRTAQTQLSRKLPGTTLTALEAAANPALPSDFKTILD

Row | SMILES | viability at 1 µM [1] | Activity [2] | viability at 10 µM [3] | viability at 100 µM [4] | IC50 [5] | Activity [6] | TERT inhibition (active/not active) [7] | Activity [8]
1 | O=C1c2ccccc2C(=O)c2c1ccc1nc(CN3CCN(Cc4ccccc4)CC3)[nH]c21 | 93% | 98% | 51% | 13% | > 30 µM | 0% | inactive | 11%
2 | O=C1c2ccccc2C(=O)c2c1ccc1nc(CN3CCSCC3)[nH]c21 | 92% | 115% | 77% | 1% | 6.7 µM | 5% | inactive | 77%
3 | O=C1c2ccccc2C(=O)c2c1ccc1nc(CCCl)[nH]c21 | 91% | 95% | 86% | 40% | 5.2 µM | 8% | inactive | 83%
4 | CCN(C)Cc1nc2ccc3c(c2[nH]1)C(=O)c1ccccc1C3=O | 99% | 97% | 65% | 0% | 7.5 µM | 0% | inactive | 39%
5 | O=C1c2ccccc2C(=O)c2c1ccc1nc(CN3CCN(c4ncccn4)CC3)[nH]c21 | 85% | 111% | 74% | 28% | 27.9 µM | 19% | inactive | 92%
6 | CN1CCN(CCc2nc3ccc4c(c3[nH]2)C(=O)c2ccccc2C4=O)CC1 | 87% | 74% | 32% | 0% | 17.3 µM | 0% | inactive | 7%
7 | N#Cc1ccccc1N1CCN(Cc2nc3ccc4c(c3[nH]2)C(=O)c2ccccc2C4=O)CC1 | 78% | 106% | 62% | 22% | 29 µM | 6% | inactive | 57%
8 | CN(Cc1nc2ccc3c(c2[nH]1)C(=O)c1ccccc1C3=O)Cc1c2ccccc2cc2ccccc12 | 98% | 102% | 84% | 42% | > 30 µM | 12% | inactive | 77%
9 | C=CCN1CCN(Cc2nc3ccc4c(c3[nH]2)C(=O)c2ccccc2C4=O)CC1 | 86% | 87% | 45% | 0% | 12.8 µM | 0% | inactive | 17%
10 | O=C1c2ccccc2C(=O)c2c1ccc1nc(CN(Cc3ccccn3)Cc3ccccn3)[nH]c21 | 101% | 86% | 13% | 0% | 6.4 µM | 0% | inactive | 0%
11 | COc1cccc(CN(C)Cc2nc3ccc4c(c3[nH]2)C(=O)c2ccccc2C4=O)c1 | 97% | 105% | 98% | 9% | 18.7 µM | 0% | inactive | 78%
12 | O=C1c2ccccc2C(=O)c2c1ccc1nc(CCN3CCN(c4ccccn4)CC3)[nH]c21 | 98% | 88% | 93% | 57% | > 30 µM | 1% | inactive | 63%
13 | CC1CCN(Cc2nc3ccc4c(c3[nH]2)C(=O)c2ccccc2C4=O)CC1 | 114% | 102% | 110% | 32% | > 30 µM | 26% | inactive | 97%
14 | CN(Cc1nc2ccc3c(c2[nH]1)C(=O)c1ccccc1C3=O)CC1OCCO1 | 104% | 90% | 90% | 28% | 21 µM | 7% | inactive | 69%
15 | O=C1c2ccccc2C(=O)c2c1ccc1nc(CCl)[nH]c21 | 82% | 69% | 0% | 0% | 5.1 µM | 3% | inactive | 0%
16 | O=C1c2ccccc2C(=O)c2c1ccc1nc(CCN3CCN(c4ccccc4)CC3)[nH]c21 | 94% | 103% | 96% | 65% | > 30 µM | 37% | inactive | 93%
17 | O=C1c2ccccc2C(=O)c2c1ccc1nc(CNCc3ccccc3C(F)(F)F)[nH]c21 | 99% | 87% | 96% | 6% | > 30 µM | 0% | inactive | 81%
18 | O=C1c2ccccc2C(=O)c2c1ccc1nc(CN3CCC4(CC3)OCCO4)[nH]c21 | 103% | 97% | 79% | 15% | 21.6 µM | 14% | inactive | 96%
19 | O=C1c2ccccc2C(=O)c2c1ccc1nc(CN3CCCCCC3)[nH]c21 | 104% | 107% | 85% | 0% | 10.5 µM | 4% | inactive | 66%
20 | COc1cccc(N2CCN(Cc3nc4ccc5c(c4[nH]3)C(=O)c3ccccc3C5=O)CC2)c1 | 81% | 105% | 58% | 24% | 15.3 µM | 3% | inactive | 30%

Reference: ChEMBL document CHEMBL2331225, “Structure-based design, synthesis and evaluation of novel anthra[1,2-d]imidazole-6,11-dione derivatives as telomerase inhibitors and potential for cancer polypharmacology” (Eur J Med Chem, 2013)
